HTRA1 inh = inhibitors of human serine peptidase HTRA1 | Q92743 | recombinant HTRA1, FP-rhodamine activity-based probe, fluorescence polarization | inhibition, % at 5.96 µM | hit rate 0.5% among 340,000; in the data active = inhibition above about 36%;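 note: 0% = enzyme with DMSO and 100% = wells lacking enzyme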
SIAE primary = inhibitors of human sialic acid acetylesterase SIAE. Q9HAT2. SIAE FP-Rh probe binding, fluorescence polarization. inhibition, % at 9.66 µM. hit rate 0.69% among 370,000;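 active = inhibition above a cutoff: mean of compounds within the control limits plus 3 SD of those, cut at about 17% in these data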;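 note: 0% = plate median of compound wells and 100% = probe without SIAE protein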
Target sequence (Q9HAT2 whole entry, looked up): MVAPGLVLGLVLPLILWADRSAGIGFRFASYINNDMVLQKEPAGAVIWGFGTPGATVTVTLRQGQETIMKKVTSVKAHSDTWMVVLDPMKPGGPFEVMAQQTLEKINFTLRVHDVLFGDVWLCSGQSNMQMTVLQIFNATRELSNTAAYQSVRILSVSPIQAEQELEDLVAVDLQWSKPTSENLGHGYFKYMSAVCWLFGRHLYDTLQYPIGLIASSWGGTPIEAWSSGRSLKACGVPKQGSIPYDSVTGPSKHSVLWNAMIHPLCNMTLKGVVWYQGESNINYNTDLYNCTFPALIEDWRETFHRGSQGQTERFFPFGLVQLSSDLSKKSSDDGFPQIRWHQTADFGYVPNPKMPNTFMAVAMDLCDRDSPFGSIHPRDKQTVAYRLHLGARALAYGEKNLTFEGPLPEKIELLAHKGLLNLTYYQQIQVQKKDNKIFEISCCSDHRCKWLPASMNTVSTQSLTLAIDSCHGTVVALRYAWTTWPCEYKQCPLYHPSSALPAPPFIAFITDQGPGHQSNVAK
DDE Tn6 FP inh = inhibitors of Tn6 peptide binding to human fibrin DD(E); P02675; Fibrin DD(E) TRITC-Tn6 fluorescence polarization displacement; inhibition, % at 8.3 µM; hit rate 0.21% among 370,000; AID 720509;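 active = inhibition above a per-campaign cutoff: mean of compounds within control limits plus 3 SD, cut at about 15% in these data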;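 note: 0% = median of all compound wells on the plate and 100% = blocking peptide control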
ABHD4 inh = inhibits mouse alpha/beta hydrolase domain 4; Q8VD66; purified mABHD4, FP-Rh probe fluorescence polarization; inhibition, % at 8.92 µM; hit rate 0.54% among 370,000;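 active = inhibition exceeding the mean over every tested compound plus 3 SD, cut at about 30% in these data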;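 note: 0% = plate median of compound wells and 100% = S159A mutant with DMSO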
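Test system: mABHD4 protein; Read-out basis: % inhibition; Incubation: 45 min + 60 min at 25 °C; Repeats: single replicate; Technique: fluorescence polarization with parallel and perpendicular emission, 525/598 nm; Compound: 8.92 µM, single dose; Benchmarks: full inhibition S159A mutant plus DMSO, zero as sample-well median.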
TCR CD3 inh = human TCR-CD3 binding inhibition. TAMRA-labeled TCR probe fluorescence, biochemical. inhibition, % at 9.4 µM. hit rate 0.37% among 360,000. AID 651800; in the data active = inhibition above about 19%;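 note: recombinant mutant TCR 2C K166C tagged with TAMRA read by polarization; 0% = receptor in buffer alone and 100% = receptor with positive control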
Tn7 DDE FP = disrupts Tn7 cyclic peptide binding to fibrin D-Dimer-E complex. FP displacement of FITC-Tn7 peptide from fibrin DD(E); 0% = median of compound wells per plate. AID 720508. inhibition, % at 8.3 µM. hit rate 0.13% among 370,000. P02675;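 active = inhibition above the mean of compounds falling within the control limits plus 3 SD of them, cut at about 14% in these data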;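 note: 0% = plate median of compound wells and 100% = 10 µM Aha-Tn7 peptide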
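Assay system: Human fibrin DD(E) protein | Medium: Tris buffer with calcium and detergent, pH 7.8 | Reagent: 0.1 µM fluorescent Tn7 | Compound dosing: Single point at 8.3 µM | Times: 10 min preincubation, 3 h with tracer, room temperature | Detection: Fluorescence polarization of the labelled Tn7 tracer | Controls: Aha-Tn7 high control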
mABHD4 conf = confirmation of mouse ABHD4 inhibitors; purified mABHD4, FP-Rh probe fluorescence polarization; hit rate 55% among 1,800; shares compounds with ABHD4 inh; inhibition, % at 8.92 µM;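 active = mean inhibition across replicates above the hit cutoff set in the primary screen, cut at about 30% in these data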;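 note: 0% = wild-type ABHD4 with DMSO and 100% = catalytically dead S159A mutant with DMSO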
SIAE confirm = human SIAE inhibition, confirmation; shares compounds with SIAE primary; SIAE FP-Rh activity-based probe, fluorescence polarization; inhibition, % at 9.66 µM; hit rate 13% among 2,300; AID 1117263;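 active = mean inhibition of the replicates above the hit cutoff set in the primary screen, cut at about 17% in these data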;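 note: 0% = SIAE with DMSO and probe and 100% = probe without SIAE; inhibitors lower polarization as more probe stays unbound to SIAE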
* hit, by the source's call; . = no result given. Most compounds without a hit are left out; they make up all but 1.8% or so of the library.

SMILES	HTRA1 inh	SIAE primary	DDE Tn6 FP inh	ABHD4 inh	TCR CD3 inh	Tn7 DDE FP	mABHD4 conf	SIAE confirm
Cc1cc2cc(CNC(=O)c3ccc(S(=O)(=O)N4CCCCC4)cc3)ccc2n1C	-5.8	34.8*	164.3*	86.9*	85.3*	2.4	-10.7	-13.5
CC(=O)Oc1cc(C)c(Cl)c2c(OC(C)=O)cc(C(C)=O)c(O)c12	.	36.4*	-8.1	68.2*	10.9	-0.6	39.4*	18.3*
Cc1cc(C(=O)NCCc2ccc(S(N)(=O)=O)cc2)c(C)o1	-6.6	6.1	-7.6	0.0	-8.1	-2.5	.	.
Nc1nc(N)c2cc(CNc3ccc(Cl)c(Cl)c3)ccc2n1	-6.3	39.4*	-10.9	37.5*	-10.0	9.3	35.7*	46.1*
O=C(CCc1c[nH]c2ccccc12)N1CCN(c2ccc(F)cc2)CC1	5.0	3.1	-2.9	5.1	0.8	-2.2	.	.
O=C(Nc1ccc(Cl)cc1)Nc1cc(S(=O)(=O)N2CCOCC2)ccc1N1CCCC1	0.0	6.0	-10.4	7.0	-5.1	-3.9	.	.
Oc1ccccc1Nc1nc(NCc2ccccc2)c2ccccc2n1	15.3	20.7*	3.9	42.9*	4.0	2.7	54.8*	6.2
CCC(=O)N1CCCC(C(=O)c2ccc(-c3ccccc3)cc2)C1 (stereo not drawn)	-5.8	-2.1	0.9	-1.5	2.8	1.0	.	.
Cc1c(C#N)c2n(c1C)CCCC(=O)N2	-3.0	5.6	-0.9	0.0	-0.3	-5.3	.	.
CC(C)Cn1c2c(c(O)c(C(=O)Nc3ncccc3O)c1=O)CCCC2	11.7	-0.2	2.2	6.2	8.2	3.6	.	.
CCOC(=O)C(=C1Nc2ccccc2N1)n1c(-c2ccco2)nc2ccccc21	.	17.8*	-2.4	32.0*	21.6*	0.0	12.6	-1.7
Cc1[nH]c(=O)c(C#N)c2c1COC(C)(C)C2	-1.2	.	.	.	.	.	.	.
CCN(CC(=O)NCc1ccc(Cl)cc1)C(=O)CCC(=O)c1ccc(C)cc1	-11.7	-5.6	-1.5	-7.7	3.8	-11.3	.	.
Cc1ccc2nc(-c3ccc(NC(=O)CSc4nnc(Cc5cccs5)n4C)cc3)sc2c1	.	-9.0	-8.5	-13.4	.	3.9	.	.
O=C(NN=Cc1cc(Br)c(O)c(Br)c1)c1ccccc1NS(=O)(=O)c1cccs1	8.7	19.4*	-1.7	33.6*	11.6	0.8	32.9*	9.5
Cc1ccc(-c2nc(CN3CCCC(C(=O)N4CCOCC4)C3)c(C)o2)cc1 (stereo not drawn)	-13.2	-1.3	2.5	-5.6	11.8	1.8	.	.
COc1ccc(S(=O)(=O)Oc2ccc3ccccc3c2)cc1	-18.9	6.3	-5.1	-17.1	-0.7	7.5	.	.
COc1ccc(N2CCN(c3ccc(NC(=O)/C=C\C(=O)O)cc3)CC2)cc1	32.0	17.8*	1.4	35.6*	11.5	-4.7	-6.5	4.2
C=CCOc1cccn2c(N(C=O)Cc3ccccc3)c(CC)nc12	.	-2.4	-1.2	7.5	1.5	-8.4	.	.
Fc1ccccc1-c1ccc(/C=N/Nc2nc3ccccc3[nH]2)o1	18.3	34.5*	-10.5	40.1*	-5.3	-4.5	46.1*	34.5*
Cc1cccc(C)c1Nc1c(-c2ccccn2)nc2ccccn12	26.4	4.7	-1.4	23.7	-8.6	-3.3	.	.
Nc1cc(Cl)nc(N/N=C/c2c(O)ccc3ccccc23)n1	28.6	18.9*	-14.0	32.0*	-2.2	-2.6	27.0	9.8
CCC(C)NC(=O)C1CC(=O)N(CCc2ccc(F)cc2)C1 (stereo not drawn)	2.4	3.3	-1.0	0.4	-5.8	-1.5	.	.
C/C=C/c1cccc(-c2nc(C(=O)N3CCCCC3)cc3c2[C@H](CCO)N(C(=O)NC(C)C)C3)c1	.	-0.5	6.6	-7.8	-7.0	-1.0	.	.
COc1ccccc1-n1c(=O)c2c3c(sc2n2c(=S)[nH]nc12)CCC3	-3.2	17.6*	-0.5	33.6*	-1.5	2.1	29.3	4.1
SMILES	HTRA1 inh	SIAE primary	DDE Tn6 FP inh	ABHD4 inh	TCR CD3 inh	Tn7 DDE FP	mABHD4 conf	SIAE confirm
CCCCCCCCN1C(=O)[C@@H](CC(=O)NCc2cccc(C(F)(F)F)c2)C[C@@]2(C(=O)OC)C1=C[C@H](C(C)(C)C)O[C@@H]2C	.	5.8	-2.4	1.3	1.5	-2.4	.	.
COc1ccccc1C1=NOC(Cn2c(NCCCO)nc3c2c(=O)n(C)c(=O)n3C)C1 (stereo not drawn)	-2.6	7.0	-4.5	7.2	9.3	4.1	.	.
CC(=O)NCCCNC(=S)NCCCN(Cc1ccc(Cl)cc1)c1ccc(Br)cn1	.	-3.1	-5.9	-11.4	-3.6	-4.0	.	.
Cc1csc(N/N=C/c2ccc(O)c([N+](=O)[O-])c2)n1	20.0	17.4*	-3.7	50.0*	13.4	-3.6	83.3*	-3.2
COc1ccc2c(c1)c(/C=N/Nc1nc3ccccc3[nH]1)c(C)n2C	29.3	31.5*	-26.8	33.0*	-5.8	3.0	59.4*	29.8*
Nc1[nH]c(C(=O)c2ccccc2)c(-c2ccc(Cl)cc2Cl)c1C(=O)NCCc1c[nH]c2ccccc12	.	18.9*	-4.1	32.8*	4.2	8.1	25.9	14.7
O=C1N=c2ccccc2=C1c1sc(=S)n(-c2ccc(O)cc2)c1O	8.0	21.9*	1.8	38.1*	3.0	3.0	25.2	6.0
CCOC(=O)c1nn(-c2ccc(OC)cc2)c(=O)c2c(N)scc12	4.8	7.6	3.2	2.0	-0.6	7.2	.	.
CC(=O)N1CCCN(C(=O)c2ccc3nc(Cc4cccc(Cl)c4)oc3c2)CC1	3.8	-0.8	-0.4	1.4	8.9	-16.3	.	.
O=C(Nc1ccccc1N1CCOCC1)C1=NN(c2ccccc2)C(=O)CC1	-0.9	2.8	-1.7	3.7	3.6	-9.9	.	.
O=C(/C=C/c1ccco1)NC(=S)Nc1ccc(N2CCCC2)cc1	24.6	18.4*	-2.8	37.3*	11.2	-2.6	8.9	6.7
O=C(O)COc1ccccc1/C=N/NC(=O)c1cc2ccccc2cc1O	14.1	47.7*	3.2	37.2*	4.7	4.1	12.4	52.7*
O=C(CN1C(=O)/C(=C2/SC(=S)N(CCS(=O)(=O)O)C2=O)c2ccccc21)Nc1cccc(C(F)(F)F)c1	-3.6	21.7*	0.4	84.7*	14.8	2.9	92.5*	22.1*
O=C(NNS(=O)(=O)c1ccc([N+](=O)[O-])cc1)c1ccc2ccccc2c1O	5.2	19.5*	5.6	30.9*	-6.8	0.5	20.5	1.8

Compound activity deposited in PubChem BioAssay by The Scripps Research Institute Molecular Screening Center.
